Four compounds from ChEMBL document CHEMBL5696442, “Discovery of type II inhibitors of TGFβ-activated kinase 1 (TAK1) and mitogen-activated protein kinase kinase kinase kinase 2 (MAP4K2)” (J Med Chem, 2015) can be followed below.

Usually inhibition stands for the drop in the measured response relative to a control, in per cent. For orientation: IC50 means the midpoint of a concentration-inhibition curve.

Calls of active or inactive are those of the source. The calls are words filed in the database; no cut-off is given here.

The target in assay [1] is T1, Mitogen-activated protein kinase 12 (Homo sapiens) (UniProt P53778).
T1 sequence (whole entry): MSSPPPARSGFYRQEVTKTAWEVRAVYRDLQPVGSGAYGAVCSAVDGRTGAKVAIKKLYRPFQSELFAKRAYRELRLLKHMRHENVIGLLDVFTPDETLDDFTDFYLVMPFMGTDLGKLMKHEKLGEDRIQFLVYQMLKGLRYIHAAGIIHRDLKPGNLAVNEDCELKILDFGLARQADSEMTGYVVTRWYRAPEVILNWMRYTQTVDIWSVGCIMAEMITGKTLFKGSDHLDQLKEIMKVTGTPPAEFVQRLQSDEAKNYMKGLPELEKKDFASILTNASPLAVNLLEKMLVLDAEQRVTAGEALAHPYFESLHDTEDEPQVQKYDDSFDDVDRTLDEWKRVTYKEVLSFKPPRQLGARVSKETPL
The experiment in a line: Inhibition of p38gamma Lys2 labeling site in human Huh-7 cell lysate at 1 uM by KiNativ Profiling analysis relative to control. The format is subcellular.

For assay [2], the system named is L929. Nature of the assay: Inhibition of TNF alpha induced IKKalpha/beta phosphorylation level in mouse L929 cells at 100 nM preincubated for 30 mins followed by TNF alpha stimulation and measured after 5 mins by Western blot analysis. The format is functional, cell-based. In outline:
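Mouse L929 cells were pretreated with compound at 100 nM for 30 min, then stimulated with TNFα for 5 min. Lysates were Western blotted for phospho-IKKα/β, with tubulin as loading control.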

In assay [3] the target is Cyclin-dependent kinase 2 (Homo sapiens) (UniProt P24941). The experiment in a line: Inhibition of CDK2 Lys2 labeling site in human A-375 cells at 0.05 uM by KiNativ Profiling analysis relative to control. The format is cell-based.
The target in assay [4] is Cyclin-dependent kinase 6 (Homo sapiens) (UniProt Q00534). The experiment in a line: Inhibition of CDK6 Lys2 labeling site in human A-375 cells at 0.5 uM by KiNativ Profiling analysis relative to control. The assay is classed as cell-based. In a few lines:
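Live A375 melanoma cells were treated with compound at 5 or 0.5 μM. The cells were then lysed, and the lysates were labeled with a lysine-reactive ATP or ADP-biotin acyl probe (KiNativ). Inhibition is the compound's protection of each kinase labeling-site peptide from probe labeling, relative to untreated control.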

Assay [5] deals with Ribosomal protein S6 kinase alpha-3 (Homo sapiens) (UniProt P51812). The experiment in a line: Inhibition of RSK2 domain2 Lys2 labeling site in human A-375 cells at 0.05 uM by KiNativ Profiling analysis relative to control. The format is cell-based.
Assay [6] has as its target Mitogen-activated protein kinase 8 (Homo sapiens, UniProt P45983). Nature of the assay: Inhibition of JNK1 (unknown origin) Lys2 labeling site by KiNativ Profiling analysis.
Assay [7] concerns the target Serine/threonine-protein kinase WNK1 (Homo sapiens) (UniProt Q9H4A3). The experiment in a line: Inhibition of Wnk1 Lys2 labeling site in human A-375 cells at 0.05 uM by KiNativ Profiling analysis relative to control. The assay is classed as cell-based.
Assay [8] addresses Mitogen-activated protein kinase 9 (Homo sapiens, UniProt P45984). Nature of the assay: Inhibition of JNK2 (unknown origin) Lys2 labeling site by KiNativ Profiling analysis.
Assay [9] deals with Tyrosine-protein kinase ABL2 (Homo sapiens, UniProt P42684). Nature of the assay: Inhibition of ARG ACT labeling site in human A-375 cells at 5 uM by KiNativ Profiling analysis relative to control. The assay is classed as cell-based. In outline:
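Intact A375 melanoma cells were treated with compound at 5 or 0.5 μM, then lysed. Lysate kinases were labeled with a lysine-reactive ATP or ADP-biotin probe (KiNativ). Inhibition is read as protection of each kinase labeling site from probe labeling.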

The target of assay [10] is Protein kinase C beta type (Homo sapiens) (UniProt P05771). The experiment in a line: Inhibition of PKCb Lys2 labeling site in human A-375 cells at 5 uM by KiNativ Profiling analysis relative to control. The assay is classed as cell-based.
Assay [11] concerns the target T2, Kinase suppressor of Ras 1 (Homo sapiens) (UniProt Q8IVT5).
T2 sequence (whole entry): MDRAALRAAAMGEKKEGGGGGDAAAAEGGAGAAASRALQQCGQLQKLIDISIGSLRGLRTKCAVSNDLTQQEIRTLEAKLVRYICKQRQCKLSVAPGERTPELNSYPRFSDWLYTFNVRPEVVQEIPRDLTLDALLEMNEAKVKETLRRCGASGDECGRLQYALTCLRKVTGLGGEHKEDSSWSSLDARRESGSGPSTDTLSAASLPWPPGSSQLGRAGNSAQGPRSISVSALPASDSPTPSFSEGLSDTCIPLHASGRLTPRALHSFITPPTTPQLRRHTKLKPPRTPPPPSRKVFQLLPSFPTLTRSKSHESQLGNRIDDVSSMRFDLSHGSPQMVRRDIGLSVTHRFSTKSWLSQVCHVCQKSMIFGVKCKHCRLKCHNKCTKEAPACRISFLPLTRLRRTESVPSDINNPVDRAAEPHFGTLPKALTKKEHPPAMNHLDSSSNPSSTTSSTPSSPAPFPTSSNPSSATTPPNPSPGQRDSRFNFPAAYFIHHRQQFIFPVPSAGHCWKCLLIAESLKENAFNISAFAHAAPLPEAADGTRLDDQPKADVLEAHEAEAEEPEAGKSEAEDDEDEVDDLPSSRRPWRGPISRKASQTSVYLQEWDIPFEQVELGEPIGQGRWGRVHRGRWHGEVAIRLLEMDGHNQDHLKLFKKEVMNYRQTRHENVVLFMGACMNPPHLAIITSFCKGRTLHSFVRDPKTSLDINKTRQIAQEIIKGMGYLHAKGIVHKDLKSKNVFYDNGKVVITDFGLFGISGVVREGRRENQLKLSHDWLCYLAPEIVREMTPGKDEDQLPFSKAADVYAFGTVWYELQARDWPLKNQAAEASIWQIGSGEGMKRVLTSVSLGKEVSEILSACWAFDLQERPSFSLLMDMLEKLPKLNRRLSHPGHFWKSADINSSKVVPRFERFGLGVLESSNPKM
The experiment in a line: Inhibition of KSR1 ACT labeling site harbouring SKNVFYDNGK in human A-375 cells at 0.5 uM by KiNativ Profiling analysis relative to control. The format is cell-based.

Assay [12] addresses T3, Serine/threonine-protein kinase Chk1 (Homo sapiens) (UniProt O14757).
T3 sequence (whole entry): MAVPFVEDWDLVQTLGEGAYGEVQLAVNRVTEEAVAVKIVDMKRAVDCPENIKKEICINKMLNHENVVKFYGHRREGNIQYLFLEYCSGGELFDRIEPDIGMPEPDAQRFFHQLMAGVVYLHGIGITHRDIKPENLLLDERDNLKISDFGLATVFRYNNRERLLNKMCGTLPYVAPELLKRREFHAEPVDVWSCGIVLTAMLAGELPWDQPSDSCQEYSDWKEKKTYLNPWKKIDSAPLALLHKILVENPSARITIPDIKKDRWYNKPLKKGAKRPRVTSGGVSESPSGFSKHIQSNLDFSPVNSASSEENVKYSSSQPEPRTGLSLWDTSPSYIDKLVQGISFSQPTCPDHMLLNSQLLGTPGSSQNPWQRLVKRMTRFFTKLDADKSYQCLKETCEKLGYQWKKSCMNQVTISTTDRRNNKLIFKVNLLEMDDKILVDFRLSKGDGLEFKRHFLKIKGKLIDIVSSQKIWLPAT
Nature of the assay: Inhibition of CHK1 Lys2 labeling site harbouring DIKPENLLLDER in human A-375 cells at 0.05 uM by KiNativ Profiling analysis relative to control. The format is cell-based.

Sequence of Protein kinase C beta type (Homo sapiens) (P05771 2-671 limits assumed): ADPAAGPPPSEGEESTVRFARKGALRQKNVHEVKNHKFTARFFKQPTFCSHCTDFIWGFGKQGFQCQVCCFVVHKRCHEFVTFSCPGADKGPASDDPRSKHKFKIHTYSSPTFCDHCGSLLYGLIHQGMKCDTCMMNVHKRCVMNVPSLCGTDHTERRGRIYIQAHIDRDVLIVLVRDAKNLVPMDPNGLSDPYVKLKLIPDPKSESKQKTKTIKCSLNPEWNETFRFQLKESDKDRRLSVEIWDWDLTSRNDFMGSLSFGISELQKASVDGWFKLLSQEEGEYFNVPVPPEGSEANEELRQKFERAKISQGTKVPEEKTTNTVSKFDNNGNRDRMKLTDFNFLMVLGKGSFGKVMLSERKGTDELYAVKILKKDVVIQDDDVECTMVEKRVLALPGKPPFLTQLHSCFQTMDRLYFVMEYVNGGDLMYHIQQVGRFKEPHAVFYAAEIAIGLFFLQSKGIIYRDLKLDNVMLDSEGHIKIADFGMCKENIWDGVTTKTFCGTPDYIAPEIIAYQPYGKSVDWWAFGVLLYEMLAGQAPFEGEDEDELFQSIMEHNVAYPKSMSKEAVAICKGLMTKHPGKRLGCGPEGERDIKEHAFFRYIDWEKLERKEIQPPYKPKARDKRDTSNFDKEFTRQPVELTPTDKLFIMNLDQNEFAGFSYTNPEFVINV
Sequence of Mitogen-activated protein kinase 9 (P45984 whole entry): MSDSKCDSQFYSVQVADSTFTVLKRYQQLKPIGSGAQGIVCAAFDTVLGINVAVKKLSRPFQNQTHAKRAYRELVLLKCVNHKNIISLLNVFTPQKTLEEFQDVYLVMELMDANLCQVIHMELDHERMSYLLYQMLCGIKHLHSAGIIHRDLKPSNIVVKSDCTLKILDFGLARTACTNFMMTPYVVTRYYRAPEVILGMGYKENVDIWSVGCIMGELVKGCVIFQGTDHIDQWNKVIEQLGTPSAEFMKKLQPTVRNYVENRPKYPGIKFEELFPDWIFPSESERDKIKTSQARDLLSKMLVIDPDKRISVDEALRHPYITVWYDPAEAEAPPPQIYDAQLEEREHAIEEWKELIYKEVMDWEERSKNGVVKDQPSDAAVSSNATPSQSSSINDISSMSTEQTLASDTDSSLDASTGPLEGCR
Sequence of Serine/threonine-protein kinase WNK1 (Homo sapiens) (Q9H4A3 whole entry, looked up): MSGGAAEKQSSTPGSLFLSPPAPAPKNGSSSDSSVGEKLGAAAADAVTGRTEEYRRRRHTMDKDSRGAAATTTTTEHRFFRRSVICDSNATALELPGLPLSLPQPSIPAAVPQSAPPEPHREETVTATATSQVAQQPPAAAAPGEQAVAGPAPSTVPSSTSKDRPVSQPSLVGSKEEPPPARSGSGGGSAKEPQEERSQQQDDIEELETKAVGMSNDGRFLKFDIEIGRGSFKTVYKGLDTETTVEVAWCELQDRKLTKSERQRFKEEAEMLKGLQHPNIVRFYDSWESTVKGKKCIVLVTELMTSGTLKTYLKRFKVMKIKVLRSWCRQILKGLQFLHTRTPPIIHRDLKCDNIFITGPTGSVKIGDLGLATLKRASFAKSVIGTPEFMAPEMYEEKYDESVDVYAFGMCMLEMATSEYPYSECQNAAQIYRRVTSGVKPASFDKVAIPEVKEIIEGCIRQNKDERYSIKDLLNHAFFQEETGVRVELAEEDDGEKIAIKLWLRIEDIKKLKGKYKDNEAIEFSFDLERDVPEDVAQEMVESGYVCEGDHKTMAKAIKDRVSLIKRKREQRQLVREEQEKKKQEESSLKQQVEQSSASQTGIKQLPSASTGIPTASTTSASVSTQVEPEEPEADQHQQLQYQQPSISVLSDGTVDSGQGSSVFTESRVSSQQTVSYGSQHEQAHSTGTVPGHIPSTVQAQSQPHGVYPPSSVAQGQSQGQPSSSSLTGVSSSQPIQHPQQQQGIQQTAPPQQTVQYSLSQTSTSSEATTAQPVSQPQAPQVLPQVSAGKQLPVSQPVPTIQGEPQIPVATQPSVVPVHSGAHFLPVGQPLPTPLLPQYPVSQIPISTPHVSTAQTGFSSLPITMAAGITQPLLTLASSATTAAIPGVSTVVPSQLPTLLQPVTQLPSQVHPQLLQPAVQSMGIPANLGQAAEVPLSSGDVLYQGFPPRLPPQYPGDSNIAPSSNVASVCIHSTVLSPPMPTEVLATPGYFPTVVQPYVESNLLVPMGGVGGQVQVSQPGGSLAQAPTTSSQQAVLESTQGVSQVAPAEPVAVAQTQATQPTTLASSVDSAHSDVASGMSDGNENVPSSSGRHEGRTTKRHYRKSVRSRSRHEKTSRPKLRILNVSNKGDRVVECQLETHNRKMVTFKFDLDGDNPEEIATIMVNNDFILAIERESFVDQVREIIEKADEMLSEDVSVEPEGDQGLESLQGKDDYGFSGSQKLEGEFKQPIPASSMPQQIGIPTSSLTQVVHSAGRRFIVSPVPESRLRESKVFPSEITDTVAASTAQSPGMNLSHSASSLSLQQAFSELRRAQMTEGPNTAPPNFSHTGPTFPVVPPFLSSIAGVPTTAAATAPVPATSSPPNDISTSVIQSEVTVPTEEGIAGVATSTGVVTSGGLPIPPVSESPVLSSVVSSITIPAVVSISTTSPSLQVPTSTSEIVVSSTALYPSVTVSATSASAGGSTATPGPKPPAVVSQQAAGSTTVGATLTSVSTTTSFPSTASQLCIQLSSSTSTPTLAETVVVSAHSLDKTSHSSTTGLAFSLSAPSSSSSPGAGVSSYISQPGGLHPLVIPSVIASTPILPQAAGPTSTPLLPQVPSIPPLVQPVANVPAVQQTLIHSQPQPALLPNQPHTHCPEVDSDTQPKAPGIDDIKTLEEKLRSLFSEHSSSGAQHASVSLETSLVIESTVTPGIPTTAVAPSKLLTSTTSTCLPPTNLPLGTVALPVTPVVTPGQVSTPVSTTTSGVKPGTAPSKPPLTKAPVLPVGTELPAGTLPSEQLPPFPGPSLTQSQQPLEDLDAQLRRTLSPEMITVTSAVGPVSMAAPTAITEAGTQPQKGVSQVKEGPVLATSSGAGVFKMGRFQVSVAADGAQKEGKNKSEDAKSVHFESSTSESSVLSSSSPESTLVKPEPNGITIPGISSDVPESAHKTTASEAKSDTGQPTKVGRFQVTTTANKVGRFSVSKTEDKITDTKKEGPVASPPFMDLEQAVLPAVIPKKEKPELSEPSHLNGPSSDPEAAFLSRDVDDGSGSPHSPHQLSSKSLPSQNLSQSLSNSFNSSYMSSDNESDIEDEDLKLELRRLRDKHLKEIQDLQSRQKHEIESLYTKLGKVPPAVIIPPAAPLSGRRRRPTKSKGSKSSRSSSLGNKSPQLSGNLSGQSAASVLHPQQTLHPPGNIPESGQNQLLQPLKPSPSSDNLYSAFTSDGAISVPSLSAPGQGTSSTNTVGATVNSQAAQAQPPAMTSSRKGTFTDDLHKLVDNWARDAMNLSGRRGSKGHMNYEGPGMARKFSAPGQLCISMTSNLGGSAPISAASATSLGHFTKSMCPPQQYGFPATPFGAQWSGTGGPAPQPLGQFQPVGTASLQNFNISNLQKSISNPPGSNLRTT
Sequence of Mitogen-activated protein kinase 8 (P45983 whole entry): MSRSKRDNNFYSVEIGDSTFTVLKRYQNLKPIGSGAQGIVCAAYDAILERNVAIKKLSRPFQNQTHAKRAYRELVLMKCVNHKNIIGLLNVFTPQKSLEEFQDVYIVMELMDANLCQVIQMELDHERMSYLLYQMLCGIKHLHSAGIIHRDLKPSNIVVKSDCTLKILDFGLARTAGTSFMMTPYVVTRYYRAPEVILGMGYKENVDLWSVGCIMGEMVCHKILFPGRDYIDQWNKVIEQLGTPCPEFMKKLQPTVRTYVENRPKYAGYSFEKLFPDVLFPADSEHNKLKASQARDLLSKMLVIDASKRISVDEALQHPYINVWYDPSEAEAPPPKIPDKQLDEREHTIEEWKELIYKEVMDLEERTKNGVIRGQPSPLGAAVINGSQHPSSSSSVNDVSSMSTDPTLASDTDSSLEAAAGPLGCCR
Sequence of Tyrosine-protein kinase ABL2 (P42684 whole entry): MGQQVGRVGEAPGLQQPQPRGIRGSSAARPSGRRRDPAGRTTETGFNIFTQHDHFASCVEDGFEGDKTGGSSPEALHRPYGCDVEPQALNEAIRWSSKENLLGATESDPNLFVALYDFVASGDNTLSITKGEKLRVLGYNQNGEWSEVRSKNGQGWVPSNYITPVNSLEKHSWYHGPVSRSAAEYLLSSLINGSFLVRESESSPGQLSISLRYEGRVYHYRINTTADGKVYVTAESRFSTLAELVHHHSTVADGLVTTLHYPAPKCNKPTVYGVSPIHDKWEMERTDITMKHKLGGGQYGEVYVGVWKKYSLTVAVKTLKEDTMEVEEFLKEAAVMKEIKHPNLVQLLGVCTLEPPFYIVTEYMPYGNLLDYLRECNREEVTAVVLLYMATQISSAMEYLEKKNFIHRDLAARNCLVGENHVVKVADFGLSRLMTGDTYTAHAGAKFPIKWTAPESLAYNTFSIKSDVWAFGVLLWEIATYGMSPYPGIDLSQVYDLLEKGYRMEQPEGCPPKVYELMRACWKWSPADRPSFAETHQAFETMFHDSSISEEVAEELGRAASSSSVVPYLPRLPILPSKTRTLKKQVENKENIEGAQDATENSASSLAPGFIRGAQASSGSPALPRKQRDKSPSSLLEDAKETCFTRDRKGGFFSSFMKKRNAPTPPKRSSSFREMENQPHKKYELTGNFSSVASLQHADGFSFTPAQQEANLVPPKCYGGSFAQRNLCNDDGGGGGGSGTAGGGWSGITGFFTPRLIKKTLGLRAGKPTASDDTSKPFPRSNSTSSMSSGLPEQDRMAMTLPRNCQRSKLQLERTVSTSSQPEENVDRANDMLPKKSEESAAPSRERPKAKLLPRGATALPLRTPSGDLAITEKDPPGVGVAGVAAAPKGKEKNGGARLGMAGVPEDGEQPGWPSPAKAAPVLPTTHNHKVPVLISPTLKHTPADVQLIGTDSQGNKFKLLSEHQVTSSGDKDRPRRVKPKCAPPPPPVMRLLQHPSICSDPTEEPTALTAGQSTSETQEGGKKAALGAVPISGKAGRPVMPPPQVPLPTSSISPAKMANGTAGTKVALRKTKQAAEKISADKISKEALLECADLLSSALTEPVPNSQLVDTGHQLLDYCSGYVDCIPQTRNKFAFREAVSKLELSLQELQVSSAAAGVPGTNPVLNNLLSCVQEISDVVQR

`CNc1cc(Oc2cc(C(=O)Nc3cc(N4CCN(C)CC4)cc(C(F)(F)F)c3)ccc2C)ncn1`: in [1], the inhibition came to 12.8%. In addition, the inhibition entry in [2] was “inactive”.

Regarding `CCN1CCN(Cc2ccc(NC(=O)c3ccc(C)c(/C=C/c4cnc5[nH]ccc5c4OC)c3)cc2C(F)(F)F)CC1`, the inhibition in assay [3] is 13.3%; in [4], 11.4%; in assay [5], 0.3%; in assay [7], 7.1%; in assay [9], above 98%; in assay [10], 50.2%. Moreover, the inhibition worked out at 16.8% in assay [11] and 8.3% in assay [12]. Also, the IC50 in assay [6] and in assay [8] was above 10 µM in each case.

As to `CNc1cc(Oc2cc(C(=O)Nc3cc(-n4cnc(C)c4)cc(C(F)(F)F)c3)ccc2C)ncn1`, the inhibition in [1] stood at 5.5%. Besides, the inhibition entry in assay [2] is “inactive”.

In the case of `CCN1CCN(Cc2ccc(NC(=O)c3ccc(C)c(Oc4ccnc5[nH]ccc45)c3)cc2C(F)(F)F)CC1`, the inhibition in assay [3] was 16.2%; in assay [4] it was 3.9%; in assay [5] it was 2.2%; in assay [7] it was -3.5%; in assay [9], above 98%; in assay [10], 51%. The inhibition in assay [11] was found to be 8.5%; in [12], 49.4%. Besides, the 50% inhibitory concentration (IC50) in assay [6] and in assay [8] was above 10 µM in each case.
